Reference: ChEMBL document CHEMBL5058577, “EUbOPEN Chemogenomics Library 2 (Multiplex)” (2022)

Tested on: Fibroblast
Assay: Multiplex assay against human fibroblast
Format: toxicity, cell-based
Summary of the method: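 At seeding, live cells were stained with Hoechst33342, BioTracker Green Microtubule Cytoskeleton Dye, MitoTracker Red and Annexin V Alexa Fluor 680. After compound addition they were imaged on a CQ1 microscope at 37°C and 5% CO2, and CellPathfinder machine-learning gating sorted them into Hoechst high-intensity objects or normal cells, with normal cells further split into healthy, pyknosed or fragmented nuclei and pyknosed cells into mitotic or apoptotic. Tubulin, mitochondrial-mass and membrane-permeability phenotypes are given as per cents of cells with healthy nuclei.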

[1] = 12 h, 1 µM, compound concentration 1 uM, replicate 1
[2] = 12 h, 1 µM, compound concentration 1 uM, replicate 2
[3] = 12 h, 10 µM, compound concentration 10 uM, replicate 1
[4] = 12 h, 10 µM, compound concentration 10 uM, replicate 2
[5] = 24 h, 1 µM, compound concentration 1 uM, replicate 1
[6] = 24 h, 1 µM, compound concentration 1 uM, replicate 2
[7] = 24 h, 10 µM, compound concentration 10 uM, replicate 1
[8] = 24 h, 10 µM, compound concentration 10 uM, replicate 2
[9] = 48 h, 1 µM, compound concentration 1 uM, replicate 1
[10] = 48 h, 1 µM, compound concentration 1 uM, replicate 2
[11] = 48 h, 10 µM, compound concentration 10 uM, replicate 1
[12] = 48 h, 10 µM, compound concentration 10 uM, replicate 2

With `CCNC1(C(N)=O)CCN(c2ncnc3c2nc(-c2ccccc2Cl)n3-c2ccc(Cl)cc2)CC1` [OTENABANT] the “Population Apoptotic (%)” value [1] was 26%, the “Population Fragmented Nuclei (%)” value [1] was 19% and the “Population Healthy Nuclei (%)” value [1] was 63%. The “Population Hoechst High Intensity Objects (%)” value [1] was 6%, the “Population Membrane Permeable-Phenotype (%)” value [1] was 1% and the “Population Mitochondria Different-Phenotype (%)” value [1] was 7%. The “Population Mitotic Cells (%)” value [1] was 73%, the “Population Normal (%)” value [1] was 93% and the “Population Pyknosed Nuclei (%)” value [1] was 17%. The “Population Tubulin-Different-Phenotype (%)” value [1] was 44%, the “Total Cell Count” value [1] was 161 and the “Population Apoptotic (%)” value [2] was 37%. The “Population Fragmented Nuclei (%)” value [2] was 25%, the “Population Healthy Nuclei (%)” value [2] was 48% and the “Population Hoechst High Intensity Objects (%)” value [2] was 2%. For the same compound, the “Population Membrane Permeable-Phenotype (%)” value [2] was 6%, the “Population Mitochondria Different-Phenotype (%)” value [2] was 10% and the “Population Mitotic Cells (%)” value [2] was 62%. For the same compound, the “Population Normal (%)” value [2] was 97%, the “Population Pyknosed Nuclei (%)” value [2] was 26% and the “Population Tubulin-Different-Phenotype (%)” value [2] was 50%. The “Total Cell Count” value [2] was 156, the “Population Apoptotic (%)” value [3] was 57% and the “Population Fragmented Nuclei (%)” value [3] was 22%. The “Population Healthy Nuclei (%)” value [3] was 64%, the “Population Hoechst High Intensity Objects (%)” value [3] was 4% and the “Population Membrane Permeable-Phenotype (%)” value [3] was 0%. For the same compound, the “Population Mitochondria Different-Phenotype (%)” value [3] was 16%, the “Population Mitotic Cells (%)” value [3] was 42% and the “Population Normal (%)” value [3] was 95%. The “Population Pyknosed Nuclei (%)” value [3] was 12%, the “Population Tubulin-Different-Phenotype (%)” value [3] was 90% and the “Total Cell Count” value [3] was 170. The “Population Apoptotic (%)” value [4] was 40%, the “Population Fragmented Nuclei (%)” value [4] was 30% and the “Population Healthy Nuclei (%)” value [4] was 48%. The “Population Hoechst High Intensity Objects (%)” value [4] was 3%, the “Population Membrane Permeable-Phenotype (%)” value [4] was 12% and the “Population Mitochondria Different-Phenotype (%)” value [4] was 18%. For the same compound, the “Population Mitotic Cells (%)” value [4] was 59%, the “Population Normal (%)” value [4] was 96% and the “Population Pyknosed Nuclei (%)” value [4] was 21%. The “Population Tubulin-Different-Phenotype (%)” value [4] was 87%, the “Total Cell Count” value [4] was 216 and the “Population Apoptotic (%)” value [5] was 26%. The “Population Fragmented Nuclei (%)” value [5] was 17%, the “Population Healthy Nuclei (%)” value [5] was 66% and the “Population Hoechst High Intensity Objects (%)” value [5] was 4%. The “Population Membrane Permeable-Phenotype (%)” value [5] was 0%, the “Population Mitochondria Different-Phenotype (%)” value [5] was 8% and the “Population Mitotic Cells (%)” value [5] was 73%. For the same compound, the “Population Normal (%)” value [5] was 95%, the “Population Pyknosed Nuclei (%)” value [5] was 15% and the “Population Tubulin-Different-Phenotype (%)” value [5] was 44%. The “Total Cell Count” value [5] was 154, the “Population Apoptotic (%)” value [6] was 34% and the “Population Fragmented Nuclei (%)” value [6] was 27%. The “Population Healthy Nuclei (%)” value [6] was 43%, the “Population Hoechst High Intensity Objects (%)” value [6] was 5% and the “Population Membrane Permeable-Phenotype (%)” value [6] was 9%. The “Population Mitochondria Different-Phenotype (%)” value [6] was 14%, the “Population Mitotic Cells (%)” value [6] was 65% and the “Population Normal (%)” value [6] was 94%. The “Population Pyknosed Nuclei (%)” value [6] was 29%, the “Population Tubulin-Different-Phenotype (%)” value [6] was 57% and the “Total Cell Count” value [6] was 155. The “Population Apoptotic (%)” value [7] was 54%, the “Population Fragmented Nuclei (%)” value [7] was 22% and the “Population Healthy Nuclei (%)” value [7] was 64%. The “Population Hoechst High Intensity Objects (%)” value [7] was 2%, the “Population Membrane Permeable-Phenotype (%)” value [7] was 0% and the “Population Mitochondria Different-Phenotype (%)” value [7] was 37%. The “Population Mitotic Cells (%)” value [7] was 45%, the “Population Normal (%)” value [7] was 97% and the “Population Pyknosed Nuclei (%)” value [7] was 12%. The “Population Tubulin-Different-Phenotype (%)” value [7] was 96%, the “Total Cell Count” value [7] was 174 and the “Population Fragmented Nuclei (%)” value [8] was 37%. The “Population Healthy Nuclei (%)” value [8] was 48%, the “Population Hoechst High Intensity Objects (%)” value [8] was 5% and the “Population Membrane Permeable-Phenotype (%)” value [8] was 7%. The “Population Mitochondria Different-Phenotype (%)” value [8] was 30%, the “Population Normal (%)” value [8] was 94% and the “Population Pyknosed Nuclei (%)” value [8] was 13%. The “Population Tubulin-Different-Phenotype (%)” value [8] was 88%, the “Total Cell Count” value [8] was 235 and the “Population Apoptotic (%)” value [9] was 68%. The “Population Fragmented Nuclei (%)” value [9] was 18%, the “Population Healthy Nuclei (%)” value [9] was 69% and the “Population Hoechst High Intensity Objects (%)” value [9] was 8%. The “Population Membrane Permeable-Phenotype (%)” value [9] was 0%, the “Population Mitochondria Different-Phenotype (%)” value [9] was 3% and the “Population Mitotic Cells (%)” value [9] was 31%. The “Population Normal (%)” value [9] was 91%, the “Population Pyknosed Nuclei (%)” value [9] was 12% and the “Population Tubulin-Different-Phenotype (%)” value [9] was 41%. For the same compound, the “Total Cell Count” value [9] was 167, the “Population Apoptotic (%)” value [10] was 59% and the “Population Fragmented Nuclei (%)” value [10] was 33%. The “Population Healthy Nuclei (%)” value [10] was 42%, the “Population Hoechst High Intensity Objects (%)” value [10] was 5% and the “Population Membrane Permeable-Phenotype (%)” value [10] was 13%. The “Population Mitochondria Different-Phenotype (%)” value [10] was 18%, the “Population Mitotic Cells (%)” value [10] was 40% and the “Population Normal (%)” value [10] was 94%. The “Population Pyknosed Nuclei (%)” value [10] was 23%, the “Population Tubulin-Different-Phenotype (%)” value [10] was 72% and the “Total Cell Count” value [10] was 143. The “Population Apoptotic (%)” value [11] was 78%, the “Population Fragmented Nuclei (%)” value [11] was 30% and the “Population Healthy Nuclei (%)” value [11] was 61%. The “Population Hoechst High Intensity Objects (%)” value [11] was 8%, the “Population Membrane Permeable-Phenotype (%)” value [11] was 0% and the “Population Mitochondria Different-Phenotype (%)” value [11] was 49%. The “Population Mitotic Cells (%)” value [11] was 21%, the “Population Normal (%)” value [11] was 91% and the “Population Pyknosed Nuclei (%)” value [11] was 8%. The “Population Tubulin-Different-Phenotype (%)” value [11] was 92%, the “Total Cell Count” value [11] was 187 and the “Population Apoptotic (%)” value [12] was 61%. For the same compound, the “Population Fragmented Nuclei (%)” value [12] was 46%, the “Population Healthy Nuclei (%)” value [12] was 47% and the “Population Hoechst High Intensity Objects (%)” value [12] was 2%. The “Population Membrane Permeable-Phenotype (%)” value [12] was 7%, the “Population Mitochondria Different-Phenotype (%)” value [12] was 26% and the “Population Mitotic Cells (%)” value [12] was 38%. For the same compound, the “Population Normal (%)” value [12] was 97%, the “Population Pyknosed Nuclei (%)” value [12] was 6% and the “Population Tubulin-Different-Phenotype (%)” value [12] was 89%. The “Total Cell Count” value [12] was 299.
